# In ChEMBL document CHEMBL1127290, “1-(2,5-Dimethoxy-4-(trifluoromethyl)phenyl)-2-aminopropane: a potent serotonin 5-HT2A/2C agonist” (J Med Chem, 1994):
# “And” between values parts separate entries of the source, which are not always exact repeats. Equal values may be shown once.
# Experiments:
# [1] = species on record: Rattus norvegicus; assay: Effective dose in rat; assay type: functional
# Method in brief: (§1)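 Rats trained on a two-lever FR50 food-reinforced task to discriminate LSD tartrate (0.08 mg/kg, ip, 30 min pre-session) from saline. Test drugs were given ip in 0.9% saline, 1 mL/kg, 30 min before extinction test sessions ended at 50 presses; failure within 5 min was scored as disruption. Quantal %SDL per dose. ED50 with 95% CI by Litchfield–Wilcoxon log-probit, not calculated if ≥50% disrupted.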
# [2] = molecular target: T1, Serotonin receptor 2a and 2c (5HT2A and 5HT2C) (Rattus norvegicus, UniProt P08909+P14842); assay: Tested for the binding affinity against the site labelled by the 5-hydroxytryptamine 2A receptor - 5-hydroxytryptamine 2C receptor agonist [125I]- - (+/-)DOI; assay type: protein assay
# Method in brief: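 Rat frontal cortex homogenate, pooled and preincubated twice at 37 °C. Buffer was 50 mM Tris HCl pH 7.4 with 0.5 mM EDTA, 0.1% ascorbate, pargyline and MgCl2; 200–400 μg protein. 0.1 nM [125I]DOI was competed by 8–10 test concentrations, 15 min at 37 °C, then GF/C filtration. Nonspecific binding defined by 10 μM cinanserin. Triplicates, gamma counting.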
# [3] = molecular target: T1, Serotonin receptor 2a and 2c (5HT2A and 5HT2C); assay: Tested for the binding affinity against the site labelled by the 5-hydroxytryptamine 2A receptor - 5-hydroxytryptamine 2C receptor antagonist [3H]- ketanserin; assay type: protein assay
# Method in brief: (§2)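 Rat frontal cortex homogenate in 50 mM Tris HCl pH 7.4 with 0.5 mM EDTA, 0.1% ascorbate, pargyline and 5.7 mM CaCl2; 200–400 μg protein. […] Nonspecific binding defined by 10 μM cinanserin. Triplicate determinations, scintillation counting.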
# [4] = molecular target: T2, 5-hydroxytryptamine receptor 1A (Rattus norvegicus, UniProt P19327); assay: Tested for the binding affinity against the site labelled by the 5-hydroxytryptamine 1A receptor agonist [3H]- 8-OH-DPAT
# T2 sequence (P19327 whole entry): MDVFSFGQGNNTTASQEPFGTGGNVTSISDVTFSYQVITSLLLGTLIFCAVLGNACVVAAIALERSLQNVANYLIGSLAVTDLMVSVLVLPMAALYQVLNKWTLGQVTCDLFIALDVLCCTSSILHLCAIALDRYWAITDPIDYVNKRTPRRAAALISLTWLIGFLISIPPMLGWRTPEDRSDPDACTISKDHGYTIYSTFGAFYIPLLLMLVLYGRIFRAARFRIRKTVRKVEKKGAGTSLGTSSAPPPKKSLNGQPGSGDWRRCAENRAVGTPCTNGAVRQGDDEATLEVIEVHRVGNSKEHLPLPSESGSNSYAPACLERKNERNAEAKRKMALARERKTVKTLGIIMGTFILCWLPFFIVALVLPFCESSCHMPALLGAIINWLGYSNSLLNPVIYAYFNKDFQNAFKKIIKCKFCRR
# Method in brief: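 [3H]-8-OH-DPAT binding in rat brain homogenate (frontal cortex or hippocampus) in 50 mM Tris HCl pH 7.4 with EDTA, ascorbate and pargyline; 200–400 μg protein. 15 min at 37 °C, then GF/C filtration. Nonspecific binding defined by 10 μM 5-HT. Triplicates, scintillation counting.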
# [5] = species on record: Rattus norvegicus; assay: The percentage of rats selecting the drug lever at each dose; assay type: functional; method in brief: as §1
# [6] = molecular target: T1, Serotonin receptor 2a and 2c (5HT2A and 5HT2C); assay: Tested for the binding affinity against the site labelled by the 5-hydroxytryptamine 2A receptor - 5-hydroxytryptamine 2C receptor antagonist [3H] ketanserin; assay type: protein assay; method in brief: as §2
Structure (SMILES),ED50 [1] [µmol/kg],Ki [2] [µM],Ki [3] [µM],Ki [4] [µM],SDL [5],Ki [6] [µM]
COc1cc(CCN)c(OC)cc1I,1.04,0.0019,0.0809,,,
COc1cc(C(F)(F)F)c(OC)cc1CC(C)N (centres undefined),,0.0015,0.033,2.22,62.5% and 80% and 100%,
COc1cc(CC(C)N)c(OC)cc1I (centres undefined),0.97,,,,80% [middle of 4 runs],
COc1cc(C(F)(F)F)c(OC)cc1CCN,0.82,0.0011,,3.42,,0.0745
COc1cc(CC(C)N)c(OC)cc1Br (centres undefined) [BROLAMFETAMINE],1.12,,,,,
